# High-throughput results deposited in PubChem BioAssay by several laboratories.
# Only some compounds are listed: those with a hit (about 3.7% of all), similar ones and a draw of the others.
# PGE2 EP2 inh = human EP2 receptor antagonists, primary screen, TR-FRET cAMP, C6 glioma cells; Prostaglandin E2 receptor EP2 subtype (Homo sapiens), P43116; C6 glioma cells expressing human EP2; cells stimulated with saturating PGE2; inhibition, % at 25 µM; hit rate 0.52% among 260,000; AID 1422, 2008;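 active = percent inhibition above 40 after rounding to a whole number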;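 also: rat C6 glioma host cells with rolipram phosphodiesterase inhibitor present; the protocol text gives 20 µM as final concentration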
# Target sequence (P43116 whole entry, looked up): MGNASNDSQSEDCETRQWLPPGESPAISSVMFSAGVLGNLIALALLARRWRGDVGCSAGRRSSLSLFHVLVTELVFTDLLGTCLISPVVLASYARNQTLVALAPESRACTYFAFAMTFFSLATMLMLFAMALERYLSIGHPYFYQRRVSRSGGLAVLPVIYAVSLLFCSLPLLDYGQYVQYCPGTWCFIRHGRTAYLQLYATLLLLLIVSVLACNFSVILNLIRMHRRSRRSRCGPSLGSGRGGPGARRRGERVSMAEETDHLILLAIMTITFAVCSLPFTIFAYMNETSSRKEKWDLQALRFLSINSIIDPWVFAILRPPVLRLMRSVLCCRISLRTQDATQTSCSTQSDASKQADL
# GPR7 antag = GPR7 receptor antagonists, primary screen, cell-based, fluorescence, single concentration; Neuropeptides B/W receptor type 1 (Homo sapiens), P48145; GPR7-expressing cells, fluorescence antagonist assay; inhibition, % at 4.4 µM; hit rate 1.1% among 290,000; in the data active = inhibition above about 16%, passing the limit was not always enough;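 also: cells stimulated with the agonist NPW; 0% = agonist with vehicle and 100% = vehicle without agonist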
# OX1R antag-1 = OX1R (HCRTR1) antagonists, primary screen, fluorescence, CHO/OX1R cells, Fluo-8 calcium, orexin A; Orexin/Hypocretin receptor type 1 (Homo sapiens), O43613; Fluo-8 calcium fluorescence; inhibition, % at 5 µM; hit rate 0.43% among 330,000; AID 434989, 2010;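 active = inhibition above its plate's threshold, mean inhibition of all tested compounds on the plate plus 3 SD, cut at about 37% in these data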;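 also: 0% = orexin A challenge wells and 100% = SB-334867-A antagonist wells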
# EP2 mod = EP2 receptor modulators, cAMP readout, primary screen, cell-based, HTRF cAMP, PGE2 stimulation | Prostaglandin E2 receptor EP2 subtype (Homo sapiens), P43116 | EP2-expressing cells, cAMP HTRF FRET, PGE2 co-stimulation | induction, % at 25 µM | hit rate 0.83% among 260,000;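 active = compounds whose cAMP rise, as percent of the full-agonist control response, exceeds 60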;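 also: rat C6 glioma line stably carrying human EP2 under a CMV promoter; the protocol text gives 20 µM as final concentration; 100% = response of wells given 1 µM PGE2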
# OX1R antag-2 = antagonists of human orexin 1 receptor (OX1R); Orexin/Hypocretin receptor type 1 (Homo sapiens), O43613; OX1R-expressing cells, FRET antagonist read-out; inhibition, % at 6.6 µM; hit rate 1.8% among 330,000; in the data active = inhibition mostly above about 38%, no sharp cut-off; inactive = mostly below about 40%;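 also: 0% = agonist challenge alone and 100% = reference antagonist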
# CHO parental Ca = ATP-evoked calcium signal inhibitors, parental CHO, primary screen, counter-screen for OX1R antagonist project, cell-based, fluorescence, Fluo-8 calcium dye | parental CHO-K1, ATP-induced calcium, Fluo-8 fluorescence | inhibition, % at 5.6 µM | hit rate 0.63% among 330,000 | AID 463079, 2010;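 active = inhibition above that plate's mean sample inhibition plus 3 SD, cut at about 26% in these data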;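 also: 0% = ATP-challenged DMSO wells and 100% = DMSO wells without ATP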
#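 Material: parental CHO cells / Compound: single nominal dose of 5.6 µM per compound / Signal: Fluo-8 fluorescence / Replicates: singlicate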
# An asterisk follows results filed as active; x = no result given.
SMILES,PGE2 EP2 inh,GPR7 antag,OX1R antag-1,EP2 mod,OX1R antag-2,CHO parental Ca
COc1ccc(OCC(=O)Nc2ccc(N3CCN(C(=O)c4ccccc4)CC3)c(Cl)c2)cc1,x,21,18,x,23,43*
O=C(CCc1ccc(S(=O)(=O)N2CCOCC2)cc1)N1CCCC1,6,-5,-1,-20,1,-3
O=C(N/N=C/c1ccc([N+](=O)[O-])o1)c1ccncc1,10,0,9,-12,55*,-16
CCCCNCc1cc(Br)c(OCc2cccs2)c(OC)c1,13,10,-15,9,0,-8
COc1cc(OC)cc(C(=O)NCC(=O)OCC(=O)C(C)(C)C)c1,1,-6,2,8,10,-8
CC(=O)c1cccc(NC(=O)NC2CCCc3ccccc32)c1 (centres undefined),9,-8,-13,-30,13,-20
COc1cccc(-c2ccc(NC(=O)C3CCCN(Cc4cnn(C(C)C)c4)C3)cc2)c1 (centres undefined),x,20*,-14,x,5,-1
O=S(=O)(c1cccs1)N1CCN(CC(O)COc2cc(Cl)ccc2Cl)CC1 (centres undefined),12,-1,74*,-28,75*,69*
CCc1cccc(NC(=O)CCCn2nc(CC)n3c(cc4occc43)c2=O)c1,x,-9,-14,x,42*,-22
CCC(=O)N1CCN(c2ccc(Cl)cc2NC(=O)Cc2ccccc2)CC1,13,17*,-19,21,5,-27
Cc1ccc2nc3ccc(N4CCCCCCC4)nn3c(=O)c2c1,4,4,-26,-45,56,-10
CCOC(=O)COc1cc([N+](=O)[O-])cc2cccnc12,10,-17,2,8,42*,-6
Cc1c(Cl)c(S(N)(=O)=O)cc(S(N)(=O)=O)c1NC(=O)c1ccc(Cl)cc1,45*,x,x,36,x,x
COC(=O)CN1N=C(C(C)(C)C)Cn2c(cc3sccc32)C1=O,x,x,x,-36,x,x
COc1ccc2c(c1)N(C)/C(=C/c1cccc[n+]1C)S2,x,1,8,x,3,1
CSc1cccc(NC(=O)C(=O)NCc2ccccc2)c1,5,-13,-9,-5,11,28*
O=C1C(=O)N(CCS(=O)(=O)c2ccccc2)c2ccc(Cl)cc21,x,22,-20,x,13,-21
CC(=O)c1ccc(N(C(=O)Cc2cccs2)C(C(=O)NC2CCCCC2)c2cccs2)cc1 (centres undefined),67*,x,x,47,x,x
N#CC(C#N)=C1C=CC=CN1/C(=C\c1ccccc1)C(=O)c1cccs1,49*,-6,-16,2,35,-14
Cc1cccc2sc(N3CCN(C(=O)c4cccs4)CC3)nc12,x,x,-7,x,32,-4
CCCS(=O)(=O)C(=C(Nc1ccccc1)Nc1ccccc1)S(=O)(=O)CCC,5,-8,-33,63*,6,-23
COc1ccc(-c2c(=O)n(OC)c3ccccc3[n+]2[O-])cc1OC,x,-7,-17,x,44*,-7
COc1ccc(-c2cn3cccc(C)c3n2)cc1Br,4,-7,-24,-18,74*,-14
O=C1c2cccc3c([N+](=O)[O-])ccc(c23)C(=O)N1Cc1cccnc1,10,24*,x,-61,x,x
OC1(c2ccc(OC(F)F)cc2)CSC(=Nc2cccnc2)N1Cc1ccco1 (centres undefined),13,20*,x,-1,x,x
O=[N+]([O-])c1ccc2c(c1)nc1n2CCN(c2ccccc2)C1,2,2,-14,-17,17,-7
O=[N+]([O-])c1ccc(NN=C2c3ccccc3Cc3ccccc32)c([N+](=O)[O-])c1,44*,x,x,24,x,x
Cc1cc(NC(=O)c2ccc3nccnc3c2)ccc1Br,x,x,12,x,48*,-3
COc1ccc(N(CC(=O)N2CCc3ccccc3C2)S(C)(=O)=O)cc1,-3,5,-14,-14,1,-13
